# Measured values as given in publication PMC5116011 (The Journal of antibiotics, 2016).
# Where two headings read alike, the source gives them in different places.
# Tests used:
# E. faecalis ATCC33186 = test: MIC, microbroth dilution in Mueller-Hinton broth; type: cell-based; conditions: Enterococcus faecalis, ATCC33186, read-out: MIC EF
# In short: (§1)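 CLSI broth microdilution in cation-adjusted Mueller-Hinton broth. Inocula were grown from MH agar colonies in MH broth, with a final inoculum of 10^5 CFU/ml. Test compound final range was 200–0.2 µg/ml, incubated 37°C for 18–20 h. MIC was the lowest concentration preventing visible growth. Runs were at least duplicate, and the mean MIC was reported.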
# S. pyogenes ATCC700294 = test: MIC, microbroth dilution in Mueller-Hinton broth; type: cell-based; conditions: Streptococcus pyogenes, ATCC700294, read-out: MIC SPy
# In short: as §1
# S. pneumoniae R6 = test: MIC, microbroth dilution in Mueller-Hinton broth; type: cell-based; conditions: Streptococcus pneumoniae, R6, read-out: MIC SP
# In short: as §1
# B. anthracis sterne = test: microbe, parasite or virus in culture; type: cell-based; conditions: Bacillus anthracis, read-out: MIC BA
# B. subtilis ATCC23857 = test: MIC, microbroth dilution in Mueller-Hinton broth; type: cell-based; conditions: Bacillus subtilis, ATCC23857, read-out: MIC BS
# In short: as §1
# [1] = tested on: S. aureus -ATCC29213 (MSSA); test: MIC, microbroth dilution in Mueller-Hinton broth; type: cell-based; conditions: Staphylococcus aureus, read-out: MIC MSSA
# In short: as §1
# S. aureus NRS 70 (MRSA) = test: MIC, microbroth dilution in Mueller-Hinton broth; type: cell-based; conditions: Staphylococcus aureus, MRSA|NRS70, read-out: MIC MRSA
# In short: as §1
# E. coli BW25113 = test: MIC, microbroth dilution in Mueller-Hinton broth; type: cell-based, Escherichia coli; conditions: for MIC EC MH+BP/CCCP / MIC EC +: E. coli BW25113; for MIC EC MH+BP/CCCP: MH broth with 30 µg/ml 2,2′-bipyridyl and 50 µg/ml CCCP; for MIC EC +: with clavulanic acid (6µg/ml); for MIC: Escherichia coli, BW25113, read-out: MIC EC, E. coli BW25113, Mueller-Hinton broth (Table 2)
# [2] = tested on: E. coli BW25113 ΔtolC derivative JW5503-1; test: MIC, microbroth dilution in Mueller-Hinton broth; type: cell-based, Escherichia coli; conditions: for MIC: Escherichia coli
# P. vulgaris ATCC 33420 = test: MIC, microbroth dilution in Mueller-Hinton broth; type: cell-based; conditions: Proteus vulgaris, ATCC33420, read-out: MIC PV
# P. mirabilis ATCC 25933 = test: MIC, microbroth dilution in Mueller-Hinton broth; type: cell-based; conditions: Proteus mirabilis, ATCC25933, read-out: MIC PM
# P. aeruginosa PA01 = test: MIC, microbroth dilution in Mueller-Hinton broth; type: cell-based, Pseudomonas aeruginosa; conditions: for MIC PA MH+BP/CCCP / MIC PA +: P. aeruginosa PA01; for MIC PA MH+BP/CCCP: MH broth with 30 µg/ml 2,2′-bipyridyl and 50 µg/ml CCCP; for MIC PA +: with clavulanic acid (6µg/ml); for MIC: Pseudomonas aeruginosa
# [3] = tested on: E. coli BW25113 ΔampC derivative JW4111-2; type: cell-based, Escherichia coli; conditions: for MIC: Escherichia coli, BW25113, read-out: MIC ECΔampC −
# [4] = tested on: E. coli ATCC 35218 (Low-level TEM-1); test: MIC with and without clavulanic acid; type: cell-based; conditions: with clavulanic acid (6 µg/ml)
# In short: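 Mueller-Hinton broth microdilution per CLSI, run in parallel without and with the β-lactamase inhibitor clavulanic acid (6 µg/ml). MH-broth-grown inoculum was at 10^5 CFU/ml final, with test compound at 200–0.2 µg/ml final. Incubation was 37°C, 18–20 h, and the visible-growth endpoint was read. At least duplicate determinations; the mean MIC was reported.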
# [5] = Relative binding affinity; type: physicochemical
# In short: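 Chelator:Fe(III) stoichiometry was found by the continuous variation method. The apparent iron constant came from the drop in 460 nm absorbance of the preformed test compound–Fe(III) complex as EDTA concentration was raised. pM was calculated as –log free [Fe3+].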
# [6] = cited from earlier work
# [7] = BW25113, read-out: MIC ECΔtolC MH
# [8] = BW25113, read-out: MIC ECΔtolC MH+BP
Molecule,MIC (E. faecalis ATCC33186) [µg/mL],MIC (S. pyogenes ATCC700294) [µg/mL],MIC (S. pneumoniae R6) [µg/mL],MIC (B. anthracis sterne) [µg/mL],MIC (B. subtilis ATCC23857) [µg/mL],MIC [1] [µg/mL],MIC (S. aureus NRS 70 (MRSA)) [µg/mL],MIC EC MH+BP/CCCP (E. coli BW25113) [µg/mL],MIC EC + (E. coli BW25113) [µg/mL],MIC (E. coli BW25113) [µg/mL],"MIC ([2]; BW25113, read-out: MIC ECΔtolC) [µg/mL]","MIC [2, 7] [µg/mL]","MIC [2, 8] [µg/mL]",MIC ECΔtolC MH+BP/CCCP [2] [µg/mL],MIC ECΔtolC MH+CCCP [2] [µg/mL],MIC (P. vulgaris ATCC 33420) [µg/mL],MIC (P. mirabilis ATCC 25933) [µg/mL],MIC PA MH+BP/CCCP (P. aeruginosa PA01) [µg/mL],MIC PA + (P. aeruginosa PA01) [µg/mL],"MIC (P. aeruginosa PA01; PA01, read-out: MIC PA) [µg/mL]",also measured
CC1(C)SC2C(NC(=O)C(NC(=O)C3=C(O)C(Cc4ccc(F)cc4)NC3=O)c3ccccc3)C(=O)N2C1C(=O)O (stereo not shown) [Compound 2782],6.25,0.78,0.39,3.13,1.56,0.39,12.5,3.13,3.13,25,1.56,1.56,3.13,1.56,1.56,12.5,12.5,12.5,12.5,25,"MIC (P. aeruginosa PA01; PA01, read-out: MIC PA MH): 25 µg/mL; MIC (P. aeruginosa PA01; PA01, read-out: MIC PA MH+BP): 25 µg/mL; MIC (P. aeruginosa PA01; PA01, read-out: MIC PA MH+CCCP): 12.5 µg/mL; MIC [3]: 6.25 µg/mL; MIC ECΔampC + [3]: 3.13 µg/mL; MIC ATCC 35218 (Low-level TEM-1) + CLV [4]: 25 µg/mL"
CC1(C)SC2C(NC(=O)C(NC(=O)C3=C(O)C(Cc4ccsc4)NC3=O)c3ccccc3)C(=O)N2C1C(=O)O (stereo not shown) [Compound 2916],25,0.39,< 0.2,1.56,1.56,< 0.2,50,12.5,12.5,50,1.56,1.56,1.56,0.78,0.78,6.25,6.25,6.25,6.25,25,"MIC (P. aeruginosa PA01; PA01, read-out: MIC PA MH): 25 µg/mL; MIC (P. aeruginosa PA01; PA01, read-out: MIC PA MH+BP): 25 µg/mL; MIC (P. aeruginosa PA01; PA01, read-out: MIC PA MH+CCCP): 12.5 µg/mL; MIC [3]: 6.25 µg/mL; MIC ECΔampC + [3]: 3.13 µg/mL; MIC ATCC 35218 (Low-level TEM-1) + CLV [4]: 25 µg/mL; pM (–log [Fe^3+]) ([5]; 10^−5 M total iron chelator and 10^−6 M total Fe^3+ at pH 7.4): 20.3; apparent binding constant (Kd, app) for iron (III) ([5]; EDTA competition, MeOH:Tris buffer, pH 7.4 (98:2), 3:1 complex): 0.55 × 10^−29 M^3"
O=C(N[C@H]1COC(=O)[C@@H](NC(=O)c2cccc(O)c2O)COC(=O)[C@@H](NC(=O)c2cccc(O)c2O)COC1=O)c1cccc(O)c1O [enterobactin],–,–,–,–,–,–,–,–,–,–,–,–,–,–,–,–,–,–,–,–,"pM ([6]; E. coli enterobactin, ref [42]): 35.6"
CN1[C@@H]([C@H]2CSC(c3ccccc3O)=N2)SC[C@H]1C(=O)O [pyochelin],–,–,–,–,–,–,–,–,–,–,–,–,–,–,–,–,–,–,–,–,"pM ([6]; pyochelin, ref [43], [44]): 6; Kd ([6]; read-out: Kd for iron, pyochelin, ref [43], [44]): 10 µM"
pyoverdin,–,–,–,–,–,–,–,–,–,–,–,–,–,–,–,–,–,–,–,–,"pM ([6]; P. aeruginosa pyoverdin, ref [45], [46]): 27"
